IC50 data for 24 molecules are collected here from ChEMBL document CHEMBL3233000, “Cytotoxic ent-kaurane diterpenoids from Isodon wikstroemioides” (J Nat Prod, 2014).

Bounds are passed on as bounds.

What all share (type): functional, cell-based
The subject of one assay is HL-60. The assay is described as follows: Cytotoxicity against human HL60 cells assessed as growth inhibition after 48 hrs by MTS assay. The following applies: HL-60, 48 h. The method, boiled down: (§1)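 Cell lines from ATCC, grown in RPMI-1640 or DMEM with 10% FBS at 37 °C, 5% CO2. Cells seeded, incubated 12 h at 37 °C, then screened at 40 μM for 48 h with MTS read-out. Where growth inhibition reached 50%, retested at 0.064, 0.32, 1.6, 8 and 40 μM in triplicate. Cisplatin and paclitaxel were positive controls. IC50 by Reed and Muench method.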
A general note: Tetrazolium assays rely on reduction of a dye to a coloured formazan, in cell work by metabolically active cells.

The subject of another assay is SW480. The assay can be described thus: Cytotoxicity against human SW480 cells assessed as growth inhibition after 48 hrs by MTS assay. As to conditions: SW480, 48 h. The essentials: as §1
Another assay relates to RAW264.7. The assay can be described thus: Inhibition of nitric oxide production in LPS-stimulated mouse RAW264.7 cells after 18 hrs by griess reagent based plate reader analysis. The following applies: RAW264.7, 18 h. The method, boiled down:
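RAW264.7 macrophages seeded at 2 × 10^5 cells/well. Treated with serial dilutions (top concentration 25 μM), then stimulated with LPS 1 μg/mL for 18 h. Supernatant NO measured with Griess reagents, absorbance 550 nm. MG-132 was the positive control. Viability was checked in parallel by MTT (595 nm) to exclude cytotoxic interference.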
(In general: The Griess reaction detects nitrite, a stable product of nitric oxide.)

The next assay relates to MCF7. The assay is described as follows: Cytotoxicity against human MCF7 cells assessed as growth inhibition after 48 hrs by MTS assay. As to conditions: MCF7, 48 h. The essentials: as §1
The next assay concerns SMMC-7721. The assay can be described thus: Cytotoxicity against human SMMC7721 cells assessed as growth inhibition after 48 hrs by MTS assay. As to conditions: SMMC-7721, 48 h. The method, boiled down:
as §1

The subject of the next assay is A549. The assay can be described thus: Cytotoxicity against human A549 cells assessed as growth inhibition after 48 hrs by MTS assay. As to conditions: A549, 48 h. The essentials: as §1

In general, IC50 refers to the concentration that gives 50% inhibition. Consider `C=C1C(=O)[C@@]23CC[C@@H]4[C@@](C)(CO)CCC[C@@]4(C)[C@@H]2C[C@H](O)[C@@H]1[C@H]3O`, for which the IC50 with HL-60 was 8.8 µM; with SW480, 4 µM; in the assay with RAW264.7, 4.8 µM; in the assay on MCF7, over 10 µM; with SMMC-7721, 4 µM; with A549, over 10 µM.

Regarding `C=C1C(=O)[C@@]23[C@H](O)C[C@@H]4[C@@](C)(COC(C)=O)CCC[C@@]4(C)[C@@H]2C[C@H](O)[C@@H]1[C@H]3O` [ALBOPILOSIN A], the IC50 came to 2 µM in the assay with HL-60; 0.9 µM with SW480; 1.9 µM in the assay on RAW264.7; 1.7 µM with MCF7; 1.4 µM in the assay with SMMC-7721; 3.2 µM in the assay on A549.

`C=C1C(=O)[C@@]23[C@H](O)C[C@H]4[C@@](C)(CCC[C@]4(C)C=O)[C@@H]2C[C@H](O)[C@@H]1[C@H]3O` [MACROCALYXIN C]: the concentration for half-maximal inhibition (IC50) with HL-60 is 3.7 µM; in the assay with SW480 it was 2.1 µM; with RAW264.7 it was 2.7 µM; in the assay with MCF7 it was 3.7 µM; with SMMC-7721, 4 µM; with A549, over 10 µM.

For the molecule `C=C1[C@@H]2C[C@H](OC(C)=O)[C@H]3[C@]4(C)[C@@H](OC(C)=O)C[C@H](O)C(C)(C)[C@H]4C(=O)[C@H](OC(C)=O)[C@]3(C2)[C@@H]1O` [ADENANTHIN J], the IC50 with HL-60, with SW480, in the assay with MCF7, in the assay on SMMC-7721 and with A549 was over 10 µM in each case.

Turning to `C=C1C(=O)[C@@]23[C@H](O)C[C@@H]4[C@@](C)(CO)CCC[C@@]4(C)[C@@H]2[C@@H](O)C[C@@H]1[C@H]3O` [RABDOKUNMIN D], the IC50 in the assay with HL-60, in the assay with SW480, in the assay with MCF7, in the assay with SMMC-7721 and in the assay on A549 was over 10 µM throughout.

On to `C=C1[C@@H]2C[C@H](O)[C@H]3[C@]4(C)[C@@H](OC(C)=O)C[C@H](O)C(C)(C)[C@H]4[C@@H](OC(C)=O)[C@H](OC(C)=O)[C@]3(C2)[C@@H]1O` [NERVONIN G], for which the IC50 with HL-60, in the assay on SW480, in the assay on MCF7, in the assay on SMMC-7721 and with A549 was over 10 µM in each case.

`C=C1[C@@H]2CC[C@H]3[C@]4(C)CCC(=O)[C@](C)(CO)[C@H]4CC[C@]3(C2)[C@@H]1O`: the IC50 in the assay with HL-60, in the assay on SW480, in the assay on MCF7, in the assay on SMMC-7721 and with A549 was over 10 µM in each case.

Turning to `C=C1C(=O)[C@@]23[C@H](O)C[C@@H]4[C@@](C)(CO)[C@@H](O)CC[C@@]4(C)[C@@H]2CC(=O)[C@@H]1[C@H]3O`, the half-maximal inhibitory concentration (IC50) in the assay on HL-60, with SW480, in the assay on MCF7, in the assay with SMMC-7721 and in the assay on A549 was over 10 µM throughout.

Take `C=C1[C@H]2[C@@H](O)[C@@]3([C@H](O)C[C@@H]4[C@@](C)(CO)CCC[C@@]4(C)[C@@H]3C[C@@H]2O)[C@@H]1OC(C)=O` [ALBOPILOSIN B]: the IC50 in the assay on HL-60, with SW480, with MCF7, with SMMC-7721 and in the assay on A549 was over 10 µM each time.

Consider `C=C1C(=O)[C@@]23[C@H](O)C[C@@H]4C(C)(C)CCC[C@@]4(C)[C@@H]2[C@@H](O)[C@H](O)[C@@H]1[C@H]3O` [RABDOLOXIN B], for which the IC50 in the assay on HL-60 amounted to 2.9 µM; with SW480, 2.4 µM; in the assay with RAW264.7, 1.9 µM; with MCF7, 3 µM; with SMMC-7721, 3.4 µM; in the assay with A549, 4.4 µM.

Regarding `C=C1C(=O)[C@@]23[C@H](O)C[C@@H]4[C@@](C)(CO)CCC[C@@]4(C)[C@@H]2C[C@H](O)[C@@H]1[C@H]3OC(C)=O`, the IC50 with HL-60 is over 10 µM; with SW480 it was 8.6 µM; with RAW264.7 it was 16.5 µM; in the assay with MCF7 it was over 10 µM; in the assay with SMMC-7721 it was over 10 µM; in the assay on A549, over 10 µM.

Take `C=C1C(=O)[C@@]23CC[C@H]4[C@@](C)(CCC[C@]4(C)C=O)[C@@H]2C[C@H](O)[C@@H]1[C@H]3O`: the IC50 in the assay on HL-60 turned out to be 3.2 µM; with SW480 it was 1 µM; in the assay with RAW264.7, 1.9 µM; with MCF7, 1.7 µM; in the assay on SMMC-7721, 1.4 µM; in the assay on A549 it was 0.9 µM.

Consider `C=C1C(=O)[C@]23C[C@H]1C[C@H](OC(C)=O)[C@H]2[C@]1(C)[C@@H](OC(C)=O)C[C@H](O)C(C)(C)[C@H]1C(=O)[C@@H]3OC(C)=O` [ADENANTHIN], for which the IC50 in the assay on HL-60 came to 3.6 µM; in the assay with SW480, 2 µM; with RAW264.7 it was 3.3 µM; in the assay on MCF7 it was 2.8 µM; in the assay with SMMC-7721 it was 4 µM; in the assay on A549 it was 3.3 µM.

For the molecule `C=C1C(=O)[C@@]23C[C@H](O)[C@@H]4C(C)(C)CCC[C@@]4(C)[C@@H]2[C@@H](O)C[C@@H]1[C@H]3O`, the IC50 is 4.8 µM with HL-60; 2.3 µM in the assay on SW480; 2.5 µM in the assay with RAW264.7; 3.7 µM with MCF7; 5.1 µM in the assay on SMMC-7721; 5.1 µM with A549.

As to `CC(=O)O[C@H]1C(=O)[C@@]2(C)[C@H]([C@H](OC(=O)c3ccccc3)[C@]3(O)C[C@H](OC(=O)[C@H](O)[C@@H](NC(=O)c4ccccc4)c4ccccc4)C(C)=C1C3(C)C)[C@]1(OC(C)=O)CO[C@@H]1C[C@@H]2O` [PACLITAXEL], the IC50 with HL-60, with SW480, with MCF7, in the assay on SMMC-7721 and in the assay with A549 was under 0.008 µM throughout.

For `C=C1C(=O)[C@@]23[C@H](O)C[C@@H]4C(C)(C)CCC[C@@]4(C)[C@@H]2[C@@H](O)[C@H](O)[C@@H]1[C@H]3OC(C)=O` [RABDOKUNMIN A], the 50% inhibitory concentration (IC50) was 8.8 µM with HL-60; 4.7 µM in the assay with SW480; 7.2 µM in the assay on RAW264.7; over 10 µM in the assay on MCF7; 5.8 µM with SMMC-7721; over 10 µM in the assay on A549.

Consider `C=C1C(=O)[C@@]23[C@H](O)C[C@@H]4C(C)(C)[C@H](O)CC[C@@]4(C)[C@@H]2[C@@H](O)[C@H](O)[C@@H]1[C@H]3O`, for which the IC50 in the assay on HL-60, with SW480, with MCF7, with SMMC-7721 and in the assay on A549 was over 10 µM each time.

Consider `C=C1C(=O)[C@@]23[C@H](O)C[C@@H]4C(C)(C)CCC[C@@]4(C)[C@@H]2C[C@H](O)[C@@H]1[C@H]3O` [ISOSCOPARIN L], for which the IC50 with HL-60 was 0.5 µM; with SW480 it was 0.6 µM; in the assay with RAW264.7, 0.8 µM; in the assay on MCF7 it was 0.4 µM; in the assay with SMMC-7721, 1.2 µM; with A549 it was 0.8 µM.

Turning to `C=C1C(=O)[C@@]23[C@H](O)C[C@@H]4[C@@](C)(CO)[C@H](O)CC[C@@]4(C)[C@@H]2C[C@H](O)[C@@H]1[C@H]3O`, the IC50 with HL-60, with SW480, with MCF7, in the assay with SMMC-7721 and in the assay on A549 was over 10 µM in each case.

For the molecule `C=C1C(=O)[C@]23C[C@H]1CC[C@H]2[C@]1(CO)CCC[C@](C)(CO)[C@H]1C[C@H]3O`, the IC50 in the assay with HL-60 is over 10 µM; in the assay with SW480, 4 µM; with RAW264.7 it was 2.8 µM; in the assay on MCF7 it was 7.3 µM; in the assay on SMMC-7721, 7.1 µM; in the assay on A549 it was over 10 µM.

In the case of `C=C1C(=O)[C@@]23[C@H](O)C[C@@H]4[C@@](C)(CO)CCC[C@@]4(CO)[C@@H]2C[C@H](O)[C@@H]1[C@H]3O`, the IC50 with HL-60, in the assay on SW480, with MCF7, in the assay with SMMC-7721 and in the assay with A549 was over 10 µM throughout.

In the case of `C=C1[C@@H]2C[C@H](OC(C)=O)[C@H]3[C@]4(C)[C@@H](OC(C)=O)C[C@H](O)C(C)(C)[C@H]4C(=O)[C@H](O)[C@]3(C2)[C@@H]1O` [NERVONIN E], the IC50 in the assay on HL-60, in the assay on SW480, in the assay on MCF7, in the assay on SMMC-7721 and in the assay with A549 was over 10 µM each time.

For `C=C1[C@@H]2C[C@H](OC(C)=O)[C@H]3[C@]4(C)[C@@H](OC(C)=O)C[C@H](O)C(C)(C)[C@H]4C(=O)[C@H](O)[C@]3(C2)[C@@H]1OC(C)=O` [ADENANTHIN K], the half-maximal inhibitory concentration (IC50) in the assay on HL-60, in the assay on SW480, with MCF7, with SMMC-7721 and with A549 was over 10 µM each time.

With `C=C1[C@H]2[C@@H](O)[C@@]3([C@H](O)C[C@@H]4[C@@](C)(CO)CCC[C@@]4(C)[C@@H]3C[C@@H]2O)[C@@H]1O`, the IC50 with HL-60, in the assay on SW480, with MCF7, in the assay on SMMC-7721 and with A549 was over 10 µM each time.
